# The list is not random: actives were taken first. Their share in the collection is about 4.3%.
# TAAR1 antag: antagonists of human TAAR1. Q96RJ0. CHO RD-HGA16 TAAR1, Fluo-8 calcium fluorescence, antagonist. inhibition, % at 3 µM. hit rate 1.5% among 360,000;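 active = inhibition above a per-plate cutoff, the mean inhibition of test compounds on that plate plus 3 SD, cut at about 49% in these data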;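 also: 0% = DMSO plus EC80 beta-PEA response and 100% = DMSO alone without agonist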
#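 Test system – hTAAR1-expressing CHO RD-HGA16 cells, Gα16-coupled · Reagent – β-PEA at EC80 concentration, post-compound challenge · Compound dosing – 3 µM, single point · Timing – 140 s kinetic read after compound, 140 s after agonist · Detection – Fluo-8 intracellular calcium dye fluorescence, real-time kinetic reads · Control set – DMSO and EC80 PEA controls · Repeats – n of 1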
# TAAR1 ag: agonists of human TAAR1; Q96RJ0; CHO RD-HGA16 TAAR1, Fluo-8 calcium fluorescence; vehicle wells 0%, saturating PEA agonist 100%; activation, % at 3 µM; hit rate 0.99% among 360,000; AID 624467;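 active = activation above the mean activation of all test compounds in the run plus 3 SD, cut at about 38% in these data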
#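 Test system: RD-HGA16 (CHO) cells co-expressing Gα16 and hTAAR1; dosing: one-point dosing at 3 µM (nominal); timing: 17-24 h seeding, 75 min 37 °C dye, 30 min RT; signal: kinetic Fluo-8 calcium fluorescence; read-out basis: % activation relative to PEA EC100 response; controls: DMSO and PEA EC100; replicates: n 1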
# HTR2A ag: mouse HTR2A agonism via beta-arrestin recruitment | P35363 | CHO-K1 mHTR2A beta-arrestin complementation, luminescence; percent of 30 µM serotonin response | activation, % at 7.6 µM | hit rate 0.66% among 360,000;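 active = activation above a run cutoff, the mean activation of all tested compounds plus 3 SD, cut at about 14% in these data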;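 also: 0% = plate median of compound wells and 100% = 30 µM serotonin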
# Target sequence (P35363 whole entry, looked up): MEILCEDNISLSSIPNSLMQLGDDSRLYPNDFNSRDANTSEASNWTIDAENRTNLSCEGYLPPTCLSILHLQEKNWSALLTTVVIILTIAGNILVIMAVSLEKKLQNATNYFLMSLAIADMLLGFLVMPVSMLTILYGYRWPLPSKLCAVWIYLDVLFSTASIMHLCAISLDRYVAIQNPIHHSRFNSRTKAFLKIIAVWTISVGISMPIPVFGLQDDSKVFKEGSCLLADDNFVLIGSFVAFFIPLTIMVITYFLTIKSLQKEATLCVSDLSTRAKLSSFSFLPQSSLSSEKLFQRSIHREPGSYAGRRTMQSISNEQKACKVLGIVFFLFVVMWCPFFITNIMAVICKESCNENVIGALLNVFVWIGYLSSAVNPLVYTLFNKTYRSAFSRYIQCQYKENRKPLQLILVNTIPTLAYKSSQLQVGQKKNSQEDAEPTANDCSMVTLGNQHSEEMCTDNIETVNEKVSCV
# MC4R antagonist: blocks human MC4R cAMP signaling. P32245. MC4R-expressing cells, MTII-stimulated cAMP, LANCE TR-FRET. inhibition, % at 6.5 µM. hit rate 0.48% among 360,000;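 active = inhibition above its plate's cutoff, the mean of tested wells on that plate plus 3 SD, cut at about 29% in these data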;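 also: 0% = Melanotan II alone and 100% = Melanotan II plus saturating MCL0020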
#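 Assay system: U2OS cells stably expressing human melanocortin 4 receptor (MC4R) / Dosing: 6.5 µM / Timing: compound 30 min, challenge 1 h, detection 1 h / Measured by: Eu-cAMP/anti-cAMP TR-FRET, emission 671 nm / Replicates: singlicate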
# Beta2AR agonist: activates human beta-2 adrenergic receptor causing internalization; Am2.2-beta2AR cells, FAP receptor internalization, flow cytometry; response, % (concentration not given with the values); hit rate 0.43% among 340,000; AID 504454;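 active = response above a set limit, near 3 SD of response in nonfluorescent compounds, cut at about 42% in these data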
# MC4R barr agon: agonists of human melanocortin 4 receptor (MC4R) beta-arrestin; P32245; U2OS MC4R beta-arrestin complementation, luminescence; percent of melanotan II response, DMSO zero; activation, % at 8.9 µM; hit rate 0.98% among 360,000; AID 540308;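 active = activation above a per-plate cutoff, the mean activation of sample wells on that plate plus 3 SD, cut at about 8% in these data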
# MC4R barr ag: human MC4R beta-arrestin agonism confirmation | shares compounds with MC4R barr agon | U2OS MC4R beta-arrestin recruitment, luminescence; scaled DMSO 0%, Melanotan II 100% | activation, % at 8.9 µM | hit rate 31% among 2,400;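 active = mean activation across replicates above the hit cutoff set in the earlier primary screen, cut at about 8% in these data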
# MOR DOR agonist: counter-screen for MC4R agonists: agonists of mu-delta opioid heterodimer | shares compounds with MC4R barr agon | U2OS PathHunter beta-arrestin, beta-gal luminescence; percent of deltorphin B response, DMSO zero | activation, % at 9.2 µM | hit rate 5.8% among 2,400 | AID 602194;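 active = mean activation across replicates exceeds the hit threshold derived in the earlier primary screen, cut at about 18% in these data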;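 also: 100% = deltorphin B at 0.9 µM final and 0% = DMSO alone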
# * marks the source's active call; other numbers are inactive results; . = no result given.
SMILES,TAAR1 antag,TAAR1 ag,HTR2A ag,MC4R antagonist,Beta2AR agonist,MC4R barr agon,MC4R barr ag,MOR DOR agonist
COc1cc(-c2cc(NC(C)=O)c3ncc(-c4ccc(F)cc4)n3c2)cc(OC)c1OC,52.0*,13.3,-4.3,17.1,.,11.9*,8.6*,3.6
CCOC(=O)C1=C(C)N=c2s/c(=C/c3ccc(OCC(=O)O)cc3)c(=O)n2C1c1ccc(SC)cc1 (centres undefined),.,.,-1.7,22.1,21.3,-2.1,.,.
C[C@H]1C(=O)N(C)CCN1C(=O)c1ccc(OC2CCN(CCc3ccccc3)CC2)cc1,-20.1,4.8,-9.0,-6.5,.,-0.7,.,.
CS(=O)(=O)c1ccc(C(=O)Nc2cc(S(C)(=O)=O)ccc2Cl)cc1,3.5,4.8,1.5,3.2,3.2,-1.7,.,.
COc1ccccc1NC(=O)c1ccc(NC(=O)COC(=O)C(C)C)cc1,-0.4,2.4,-0.7,3.4,16.1,-0.9,.,.
Cc1cc(C)cc(OCC(O)CN2CCC(CN3C(=O)c4cccc5cccc(c45)C3=O)CC2)c1 (centres undefined),-0.1,39.4*,-6.6,8.7,11.7,30.5*,33.4*,13.9
CSc1ccccc1C(=O)N(CC1CCCO1)c1c(N)n(Cc2ccccc2)c(=O)[nH]c1=O (centres undefined),-14.5,-0.8,5.4,2.0,-4.1,-1.6,.,.
CCN(CC)CC(=O)Nc1cccc2c1C(=O)c1ccccc1C2=O,1.1,6.7,0.4,24.1,-7.3,10.6*,2.1,6.3
Cc1cccc(NC(=O)c2nc[nH]c2C(=O)N(C)CCO)c1,2.3,3.0,.,.,.,.,.,.
Cn1c(-c2ccc(Cl)cc2)ccc(C#N)c1=O,3.9,0.6,-2.6,-1.8,6.8,10.9*,0.0,5.3
COc1ccc(C(=O)NC(=S)Nc2ccccc2[N+](=O)[O-])cc1OC,-22.9,4.7,1.1,-5.3,-9.7,-1.2,.,.
Cc1ccc(-c2nc(NCc3ccco3)c3ccccc3n2)cc1,-14.3,8.2,-4.2,-4.7,-4.5,-2.0,.,.
Cc1ccc(-c2[nH]ncc2/C=N/n2c(COc3ccccc3C)nc3ccccc3c2=O)cc1,43.2,13.3,-0.3,4.4,8.8,18.8*,3.2,5.3
COc1ccc(-n2c(C)cc(C(=O)COC(=O)c3ccc(O)cc3O)c2C)cc1,26.3,-0.6,10.4,9.0,9.7,10.6*,2.6,10.5
CCOc1cc(/C=N/NC(=O)c2nn(C)cc2Br)ccc1OCc1ccccc1Cl,36.9,0.7,2.0,-8.6,19.1,12.0*,0.5,2.8
COc1ccccc1NC(=O)COC(=O)c1cc2ccccc2cc1O,37.9,11.7,2.4,5.0,2.4,16.8*,1.2,6.3
Cc1cc(NC(=O)c2cccs2)n(-c2nc3ccccc3[nH]2)n1,10.3,5.2,-3.0,3.8,-11.4,12.4*,-1.0,2.3
Cc1nnsc1C(=O)NC1CCCc2c1cnn2-c1ccccc1F (centres undefined),2.9,2.8,3.5,0.7,8.3,1.2,.,.
CC(=O)c1nn(-c2cccc(Br)c2)cc1C(=O)c1ccc(C)cc1,16.4,9.4,-3.2,0.8,-5.4,35.0*,5.6,6.4
COc1cccc(NC(=O)N2CCN(c3cccc(C)c3)C(C)C2)c1 (centres undefined),3.6,2.4,4.2,3.2,5.5,-1.2,.,.
O=c1c(Cl)c(N/N=C/c2ccc(Br)cc2)cnn1-c1ccccc1,-11.7,11.3,0.7,6.6,-6.6,15.9*,11.7*,3.3
CC(NC(=O)C(c1ccccc1)c1ccccc1)c1ccc(S(N)(=O)=O)cc1 (centres undefined),-4.5,2.2,-2.6,-1.7,-4.8,2.4,.,.
CC1CCN(c2ccccc2NC(=S)NC(=O)c2cccs2)CC1,-13.4,8.2,3.6,4.3,-0.7,1.7,.,.
Cc1ccc(S(=O)(=O)N2CCCCC2)cc1NC(=O)c1cc2ccccc2o1,21.2,21.5,-9.6,-0.3,1.3,0.7,.,.
Cc1cccc(C)c1OCCOC(=O)c1n[nH]c2ccccc12,24.2,9.6,7.0,-14.8,-3.8,1.1,.,.
SMILES,TAAR1 antag,TAAR1 ag,HTR2A ag,MC4R antagonist,Beta2AR agonist,MC4R barr agon,MC4R barr ag,MOR DOR agonist
COc1ccc(/C(C)=N/Nc2ncc(Cl)cc2Cl)c(O)c1,20.2,-1.6,-7.9,-6.2,-9.9,12.8*,-2.1,1.8
COc1ccc(CCC(=O)N2CCN(C3CCCCC3)CC2)cc1,-5.3,1.2,-1.2,3.8,1.4,-1.8,.,.
O=C(COc1ccc(C(=S)N2CCOCC2)cc1Cl)Nc1ccccc1Cl,-19.6,2.4,-1.5,11.7,0.9,21.5*,-1.3,4.5
O=C(Nc1ccc(Cl)c(Cl)c1)c1ccc(Cl)c(Cl)c1,37.1,4.7,-0.3,-3.2,-5.7,14.4*,8.2,11.7
Cc1ccc(C(=O)Nc2c(C)cc(-c3ccc(Cl)cc3)oc2=O)cc1,-4.7,8.4,3.8,-5.8,5.5,18.9*,0.3,7.9
COc1ccc(S(=O)(=O)Nc2ccc(S(=O)(=O)Nc3cc(C)nc(C)n3)cc2)cc1OC,-15.6,5.8,4.9,12.7,2.1,-0.5,.,.
CC(=O)Nc1cc(-c2ccccc2)cn2c(-c3ccc(F)cc3)cnc12,49.5*,5.7,-6.2,12.0,.,26.0*,26.6*,3.0
CCOc1ccc(C(=O)NCC(c2ccco2)N2CCc3ccccc3C2)cc1 (centres undefined),-65.4,6.7,-1.4,16.4,0.4,0.7,.,.
O=C(NC(=S)Nc1ccc2oc(=O)ccc2c1)c1cccc(Cl)c1,-10.7,0.4,6.5,-3.8,-1.7,19.5*,3.6,4.6
CCOC(=O)CNC(=O)CSc1nc(-c2ccc(OC)cc2)ns1,-3.0,-0.8,-0.6,7.2,8.0,1.0,.,.
COc1cccc(OC2(C)CCN(Cc3cccn3-c3nccs3)C2)c1 (centres undefined),-7.8,1.5,-4.7,-0.3,.,-1.4,.,.
CCC(C(=O)OCC(=O)NC(=O)NC(C)(C)C)c1ccccc1 (centres undefined),1.2,1.1,5.5,27.9,-0.7,9.7*,3.2,13.6
Cc1ccc(NC2CCCN(C(=O)CN3C(=O)c4ccccc4C3=O)C2)cc1C (centres undefined),-25.5,0.2,1.8,7.1,-7.8,-2.4,.,.
COc1ccc(C(C)=O)cc1COC(=O)c1cc2ccccc2cc1O,17.1,-0.1,4.0,-16.0,-4.3,10.8*,-0.6,5.5
COc1ccc(CCN(C)C(=O)c2cc(=O)c3ccccc3o2)cc1OC,-9.2,0.8,2.6,3.3,-4.5,-0.3,.,.
COc1ccc(S(=O)(=O)N(C)CC(=O)Nc2ccc(C(F)(F)F)cc2)cc1Cl,-18.4,5.2,-1.2,4.0,-13.6,16.7*,4.5,8.2

# Screens: PubChem, several laboratories
